Laboratory results as given in ChEMBL document CHEMBL5136969, “A niclosamide-tobramycin hybrid adjuvant potentiates cefiderocol against P. aeruginosa” (2021).
Activity calls are given as the source filed them.

Tests used:
Pseudomonas aeruginosa [1] = experiment: Antibacterial activity against MDR clinical isolate Pseudomonas aeruginosa PA101885 assessed as reduction in bacterial growth after 18 hrs in presence of cefiderocol by microbroth dilution method; format: functional
Summary of the method: (§1)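 Checkerboard in MHB (iron-replete, not iron-depleted CAMHB). Cefiderocol was 2-fold serially diluted along one axis and the adjuvant along the other. Inoculum was 0.5 McFarland diluted 1:50, about 5 × 10^5 CFU/mL final. Incubation was 18 h at 37 °C, with turbidity read visually and confirmed at 590 nm. FIC was the MIC in combination over the MIC alone for each agent, and the FIC index was their sum. Cut-offs were ≤0.5 synergy, >0.5–4 additive, >4 antagonism.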

Acinetobacter baumannii [2] = experiment: Antibacterial activity against Acinetobacter baumannii LAC-4 assessed as potentiation of cefiderocol antibacterial activity by measuring FIC after 18 hrs by microbroth dilution method; format: functional
Summary of the method: (§2)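 Checkerboard in Mueller-Hinton broth: cefiderocol 2-fold diluted on one axis, adjuvant 2-fold on the other. Overnight cultures were adjusted to 0.5 McFarland in saline, diluted 1:50 in MHB, and inoculated at about 5 × 10^5 CFU/mL. Incubation was 18 h at 37 °C. Turbidity was read visually and confirmed at 590 nm. FIC index = FIC of antibiotic + FIC of adjuvant; ≤0.5 synergy, >4 antagonism.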

Pseudomonas aeruginosa [3] = experiment: Potentiation of ceftazidime-induced antibiotic activity against MDR clinical isolate Pseudomonas aeruginosa PA264 assessed as MIC fold reduction at 8 ug/ml after 18 hrs by microbroth dilution method; format: functional, organism-based; settings: dose 8.0 µg/ml
Summary of the method: (§3)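 Adjuvant held at a fixed 8 μg/mL while the antibiotic was 2-fold serially diluted in Mueller-Hinton broth (MHB), per CLSI microbroth dilution. Overnight cultures were adjusted in saline to 0.5 McFarland, then diluted 1:50 in MHB to about 5 × 10^5 CFU/mL final, and incubated 18 h at 37 °C. MIC was the lowest concentration with no visible turbidity, confirmed at 590 nm. Fold potentiation = MIC alone / MIC with adjuvant.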

Acinetobacter baumannii [4] = experiment: Antibacterial activity against Acinetobacter baumannii LAC-4 assessed as reduction in bacterial growth after 18 hrs in presence of cefiderocol by microbroth dilution method; format: functional; summary of the method: as §2
Escherichia coli [5] = experiment: Potentiation of niclosamide-induced antibiotic activity against Escherichia coli ATCC 25922 assessed as MIC fold reduction at 8 ug/ml after 18 hrs by microbroth dilution method; format: functional; settings: dose 8 µg/ml
Pseudomonas aeruginosa [6] = experiment: Potentiation of minocycline-induced antibiotic activity against Pseudomonas aeruginosa PAO1 assessed as MIC fold reduction at 8 ug/ml after 18 hrs by microbroth dilution method; format: functional; settings: dose 8 µg/ml; summary of the method: as §3
Pseudomonas aeruginosa [7] = experiment: Antibacterial activity against MDR clinical isolate Pseudomonas aeruginosa PA264 assessed as potentiation of cefiderocol antibacterial activity by measuring FIC index after 18 hrs by microbroth dilution method; format: functional; summary of the method: as §1
Pseudomonas aeruginosa [8] = experiment: Potentiation of linezolid-induced antibiotic activity against Pseudomonas aeruginosa PAO1 assessed as MIC fold reduction at 8 ug/ml after 18 hrs by microbroth dilution method; format: functional; settings: dose 8 µg/ml; summary of the method: as §3
Pseudomonas aeruginosa [9] = experiment: Antibacterial activity against MDR clinical isolate Pseudomonas aeruginosa PA108590 assessed as reduction in bacterial growth after 18 hrs by microbroth dilution method; format: functional
Summary of the method: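 CLSI broth microdilution. Overnight cultures were adjusted in saline to 0.5 McFarland, diluted 1:50 in Mueller-Hinton broth (MHB), and inoculated at about 5 × 10^5 CFU/mL. Agents were 2-fold serially diluted in MHB, mixed 1:1 with inoculum, and held at 37 °C for 18 h. MIC was the lowest concentration with no visible turbidity, confirmed at 590 nm.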

Pseudomonas aeruginosa [10] = experiment: Potentiation of doxycycline-induced antibiotic activity against Pseudomonas aeruginosa PAO1 assessed as MIC fold reduction at 8 ug/ml after 18 hrs by microbroth dilution method; format: functional; settings: dose 8 µg/ml; summary of the method: as §3
Pseudomonas aeruginosa [11] = experiment: Potentiation of ceftazidime-induced antibiotic activity against Pseudomonas aeruginosa PAO1 assessed as MIC fold reduction at 8 ug/ml after 18 hrs by microbroth dilution method; format: functional; settings: dose 8 µg/ml; summary of the method: as §3
Escherichia coli [12] = experiment: Potentiation of sulfamethoxazole-induced antibiotic activity against Escherichia coli ATCC 25922 assessed as MIC fold reduction at 8 ug/ml after 18 hrs by microbroth dilution method; format: functional; settings: dose 8 µg/ml
Acinetobacter baumannii [13] = experiment: Potentiation of rifampicin-induced antibiotic activity against Acinetobacter baumannii ATCC 17978 assessed as MIC fold reduction at 8 ug/ml after 18 hrs by microbroth dilution method; format: functional; settings: dose 8 µg/ml
Acinetobacter baumannii [14] = experiment: Antibacterial activity against Acinetobacter baumannii AB92247 assessed as reduction in bacterial growth after 18 hrs by microbroth dilution method; format: functional
Summary of the method: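 CLSI microbroth dilution in MHB. Overnight cultures were adjusted to 0.5 McFarland in saline, diluted 1:50, and inoculated at about 5 × 10^5 CFU/mL. Agents were 2-fold serially diluted and incubated 18 h at 37 °C. MIC is the lowest concentration without visible turbidity, confirmed by absorbance at 590 nm. Medium with and without cells served as controls.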

Enterobacter cloacae [15] = experiment: Antibacterial activity against Enterobacter cloacae 121187 assessed as potentiation of cefiderocol antibacterial activity by measuring FIC after 18 hrs by microbroth dilution method; format: functional; summary of the method: as §2
Enterobacter cloacae [16] = experiment: Antibacterial activity against Enterobacter cloacae 121187 assessed as reduction in bacterial growth after 18 hrs in presence of cefiderocol by microbroth dilution method; format: functional; summary of the method: as §2
Escherichia coli [17] = experiment: Potentiation of aztreonam-induced antibiotic activity against Escherichia coli ATCC 25922 assessed as MIC fold reduction at 8 ug/ml after 18 hrs by microbroth dilution method; format: functional; settings: dose 8 µg/ml
Summary of the method: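 Initial screen in MHB using a fixed 8 μg mL−1 of adjuvant combined with each antibiotic under 2-fold dilution. Broth microdilution used about 5 × 10^5 CFU/mL at 37 °C for 18 h, with visible turbidity read and confirmed at 590 nm. Fold-potentiation = antibiotic MIC alone ÷ antibiotic MIC with adjuvant.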

Pseudomonas aeruginosa [18] = experiment: Potentiation of rifampicin-induced antibiotic activity against Pseudomonas aeruginosa PAO1 assessed as MIC fold reduction at 8 ug/ml after 18 hrs by microbroth dilution method; format: functional; settings: dose 8 µg/ml
Pseudomonas aeruginosa [19] = experiment: Potentiation of cindamycin-induced antibiotic activity against Pseudomonas aeruginosa PAO1 assessed as MIC fold reduction at 8 ug/ml after 18 hrs by microbroth dilution method; format: functional; settings: dose 8 µg/ml; summary of the method: as §3
Escherichia coli [20] = experiment: Potentiation of vancomycin-induced antibiotic activity against Escherichia coli ATCC 25922 assessed as MIC fold reduction at 8 ug/ml after 18 hrs by microbroth dilution method; format: functional; settings: dose 8 µg/ml
Pseudomonas aeruginosa [21] = experiment: Antibacterial activity against MDR clinical isolate Pseudomonas aeruginosa PA108590 assessed as reduction in bacterial growth after 18 hrs in presence of cefiderocol by microbroth dilution method; format: functional
Summary of the method: (§4)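 Checkerboard in MHB. Cefiderocol was 2-fold serially diluted along one axis and the adjuvant along the other. Inoculum was prepared from 0.5 McFarland saline suspensions diluted 1:50 in MHB, giving about 5 × 10^5 CFU/mL final. Plates ran 18 h at 37 °C, with turbidity confirmed at 590 nm. FIC = combination MIC ÷ MIC alone for each agent, and FIC index = sum of both. Interpretation: ≤0.5 synergy, >0.5–4 additive, >4 antagonism.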

Pseudomonas aeruginosa [22] = experiment: Antibacterial activity against MDR clinical isolate Pseudomonas aeruginosa PA100036 assessed as reduction in bacterial growth after 18 hrs in presence of cefiderocol by microbroth dilution method; format: functional; summary of the method: as §4
Pseudomonas aeruginosa [23] = experiment: Antibacterial activity against MDR clinical isolate Pseudomonas aeruginosa PA259 assessed as potentiation of cefiderocol antibacterial activity by measuring FIC index after 18 hrs by microbroth dilution method; format: functional; summary of the method: as §4

NC[C@H]1O[C@H](O[C@H]2[C@H](OCCCCc3cn(-c4ccc(NC(=O)c5cc(Cl)ccc5O)cc4)nn3)[C@@H](O[C@H]3O[C@H](CO)[C@@H](O)[C@H](N)[C@H]3O)[C@H](N)C[C@@H]2N)[C@H](N)C[C@@H]1O
MIC (Pseudomonas aeruginosa [1]): 2 µg/mL
FIC (Acinetobacter baumannii [2]): 1
Activity (Pseudomonas aeruginosa [3]): Active
MIC (Acinetobacter baumannii [4]): 0.25 µg/mL
fold change (FC) (Escherichia coli [5]): 4
fold change (FC) (Pseudomonas aeruginosa [6]): 4
FIC (Pseudomonas aeruginosa [7]): 0.125
fold change (FC) (Pseudomonas aeruginosa [8]): 4
MIC (Pseudomonas aeruginosa [9]): > 128 µg/mL
fold change (FC) (Pseudomonas aeruginosa [10]): 4
fold change (FC) (Pseudomonas aeruginosa [11]): 4
fold change (FC) (Escherichia coli [12]): 4
fold change (FC) (Acinetobacter baumannii [13]): 4
MIC (Acinetobacter baumannii [14]): > 128 µg/mL
FIC (Enterobacter cloacae [15]): 1
MIC (Enterobacter cloacae [16]): 0.25 µg/mL
fold change (FC) (Escherichia coli [17]): 4
fold change (FC) (Pseudomonas aeruginosa [18]): 4
fold change (FC) (Pseudomonas aeruginosa [19]): 4
fold change (FC) (Escherichia coli [20]): 4
MIC (Pseudomonas aeruginosa [21]): 4 µg/mL
MIC (Pseudomonas aeruginosa [22]): 0.25 µg/mL
FIC (Pseudomonas aeruginosa [23]): 0.031
